# Experimental data as given in ChEMBL document CHEMBL1287782, “Design, synthesis, and characterization of BK channel openers based on oximation of abietane diterpene derivatives” (Bioorg Med Chem, 2010).
# Biological target: Calcium-activated potassium channel subunit alpha-1 (Homo sapiens) (UniProt Q12791)
# Experiment: Activation of human BK alpha channel expressed in CHO-K1 cells assessed as ionic current at 30 uM by patch clamp electrophysiological assay relative to control
# Format: cell-based
# Summary of the method: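 Automated population patch clamp (64-hole PPC) on CHO-K1 cells stably expressing hBKα. Internal (mM): 140 KCl, 1.0 MgCl2, 20 HEPES, pH 7.25–7.3. External (mM): 137 NaCl, 4.0 KCl, 1.0 MgCl2, 2.0 CaCl2, 10 glucose, 20 HEPES, pH 7.4. Cells suspended in external solution with 20 µM BAPTA-AM before loading. Step to +100 mV from holding potential; current at 30 µM compound as % of drug-free control; n = 8.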
# Calcium-activated potassium channel subunit alpha-1 (Homo sapiens), sequence (Q12791 whole entry): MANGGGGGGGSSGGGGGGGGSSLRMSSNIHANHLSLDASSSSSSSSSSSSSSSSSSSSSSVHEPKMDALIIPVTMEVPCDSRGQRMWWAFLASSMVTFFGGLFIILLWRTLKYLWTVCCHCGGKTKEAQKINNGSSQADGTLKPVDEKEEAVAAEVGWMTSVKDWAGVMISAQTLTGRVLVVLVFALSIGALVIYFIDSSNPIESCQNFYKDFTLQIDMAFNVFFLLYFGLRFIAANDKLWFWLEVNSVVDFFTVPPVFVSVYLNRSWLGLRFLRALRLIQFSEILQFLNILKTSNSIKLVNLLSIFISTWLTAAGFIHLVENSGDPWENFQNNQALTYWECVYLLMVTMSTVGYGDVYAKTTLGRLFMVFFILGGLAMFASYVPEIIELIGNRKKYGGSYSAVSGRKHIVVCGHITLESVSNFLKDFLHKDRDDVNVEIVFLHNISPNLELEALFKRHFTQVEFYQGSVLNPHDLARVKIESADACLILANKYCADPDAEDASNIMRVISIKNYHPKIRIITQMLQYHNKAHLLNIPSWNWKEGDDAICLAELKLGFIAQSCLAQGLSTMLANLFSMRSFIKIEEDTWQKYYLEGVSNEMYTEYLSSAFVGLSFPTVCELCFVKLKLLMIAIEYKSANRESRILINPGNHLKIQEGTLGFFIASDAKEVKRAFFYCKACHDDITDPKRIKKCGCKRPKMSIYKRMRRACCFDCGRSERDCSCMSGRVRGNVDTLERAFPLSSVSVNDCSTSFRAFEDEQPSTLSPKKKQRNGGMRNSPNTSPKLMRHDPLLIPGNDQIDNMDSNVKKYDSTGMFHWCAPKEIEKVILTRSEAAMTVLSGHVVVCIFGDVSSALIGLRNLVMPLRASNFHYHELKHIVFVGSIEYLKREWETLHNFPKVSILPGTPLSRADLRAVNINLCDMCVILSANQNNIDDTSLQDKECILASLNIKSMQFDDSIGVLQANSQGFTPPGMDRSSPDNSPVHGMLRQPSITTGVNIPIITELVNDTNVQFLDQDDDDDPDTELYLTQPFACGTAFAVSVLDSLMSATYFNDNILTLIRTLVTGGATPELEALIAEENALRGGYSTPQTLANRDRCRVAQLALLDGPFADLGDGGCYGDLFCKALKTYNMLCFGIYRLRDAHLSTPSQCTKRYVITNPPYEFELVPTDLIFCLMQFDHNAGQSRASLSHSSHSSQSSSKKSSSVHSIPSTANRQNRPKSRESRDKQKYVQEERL
row,Compound,Activity [%]
1,CC(C)O/N=C1\C[C@H]2[C@](C)(C(=O)O)CCC[C@]2(C)c2cc(Cl)c(C(C)C)c(Cl)c21,184
2,CC(C)c1c(Cl)cc2c(c1Cl)/C(=N/OCC1CCCCC1)C[C@H]1[C@](C)(C(=O)O)CCC[C@]21C,129
3,CC(C)c1c(Cl)c(Cl)c2c(c1Cl)/C(=N/O)C[C@H]1[C@](C)(C(=O)O)CCC[C@]21C,229
4,C=CCO/N=C1\C[C@H]2[C@@](C)(C(=O)O)CCC[C@]2(C)c2cc(OCCCc3ccccc3)ccc21,160
5,CC(C)c1ccc2c(c1)/C(=N/OCCCc1ccccc1)C[C@H]1[C@](C)(C(=O)O)CCC[C@]21C,143
6,CO/N=C1\C[C@H]2[C@](C)(C(=O)O)CCC[C@]2(C)c2c(Cl)c(Cl)c(C(C)C)c(Cl)c21,235
7,CCCCCCCO/N=C1\C[C@H]2[C@](C)(C(=O)O)CCC[C@]2(C)c2cc(Cl)c(C(C)C)c(Cl)c21,111
8,CC(C)=CCO/N=C1\C[C@H]2[C@@](C)(C(=O)O)CCC[C@]2(C)c2cc(OCCCc3ccccc3)ccc21,138
9,CCO/N=C1\C[C@H]2[C@](C)(C(=O)O)CCC[C@]2(C)c2cc(Cl)c(C(C)C)c(Cl)c21,212
10,CC(C)c1c(Cl)cc2c(c1Cl)C(=O)C[C@H]1[C@](C)(C(=O)O)CCC[C@]21C,124
11,CCCO/N=C1\C[C@H]2[C@](C)(C(=O)O)CCC[C@]2(C)c2cc(Cl)c(C(C)C)c(Cl)c21,192
12,C=CCO/N=C1\C[C@H]2[C@](C)(C(=O)O)CCC[C@]2(C)c2ccc(C(C)C)cc21,182
13,CO/N=C1/c2ccc(OCCCc3ccccc3)cc2[C@@]2(C)CCC[C@](C)(C(=O)O)[C@@H]2C1O (some centres not stated),125
14,CC(C)c1ccc2c(c1)/C(=N/O)C[C@H]1[C@](C)(C(=O)O)CCC[C@]21C,121
15,C#CCO/N=C1\C[C@H]2[C@](C)(C(=O)O)CCC[C@]2(C)c2cc(Cl)c(C(C)C)c(Cl)c21,261
16,C[C@]1(C(=O)O)CCC[C@]2(C)c3cc(OCCCc4ccccc4)ccc3/C(=N/OCCCc3ccccc3)C[C@@H]12,134
17,CC(C)=CCO/N=C1\C[C@H]2[C@](C)(C(=O)O)CCC[C@]2(C)c2cc(Cl)c(C(C)C)c(Cl)c21,126
18,CC(C)c1c(Cl)cc2c(c1Cl)/C(=N/OCC1CC1)C[C@H]1[C@](C)(C(=O)O)CCC[C@]21C,181
19,CC(C)c1cc2c(cc1Br)[C@@]1(C)CCC[C@@](C)(C(=O)O)[C@@H]1CC2=O,166
20,CC(C)c1ccc2c(c1)C(=O)C[C@H]1[C@](C)(C(=O)O)CCC[C@]21C,100
21,C[C@]1(C(=O)O)CCC[C@]2(C)c3cc(OCCCc4ccccc4)ccc3/C(=N/O)C[C@@H]12,134
22,C[C@]1(C(=O)O)CCC[C@]2(C)c3cc(OCCCc4ccccc4)ccc3/C(=N/OCCCc3ccccc3)C(O)[C@@H]12 (some centres not stated),107
23,CO/N=C1\C[C@H]2[C@@](C)(C(=O)O)CCC[C@]2(C)c2cc(O)ccc21,103
24,C[C@]1(C(=O)O)CCC[C@]2(C)c3cc(OCCCc4ccccc4)ccc3/C(=N/OCc3ccccc3)C[C@@H]12,152
25,CC(C)c1c(Cl)cc2c(c1Cl)/C(=N/OCc1ccccc1)C[C@H]1[C@](C)(C(=O)O)CCC[C@]21C,151

# Second part, the compound after the results:
row,Activity [%],Compound
1,137,CC(C)c1c(Cl)cc2c(c1Cl)/C(=N/O)C[C@H]1[C@](C)(C(=O)O)CCC[C@]21C
2,216,CO/N=C1\C[C@H]2[C@](C)(C(=O)O)CCC[C@]2(C)c2cc(Br)c(C(C)C)cc21
3,166,C#CCO/N=C1\C[C@H]2[C@@](C)(C(=O)O)CCC[C@]2(C)c2cc(OCCCc3ccccc3)ccc21
4,142,C#CCO/N=C1\C[C@H]2[C@](C)(C(=O)O)CCC[C@]2(C)c2ccc(C(C)C)cc21
5,297,C=CCO/N=C1\C[C@H]2[C@](C)(C(=O)O)CCC[C@]2(C)c2cc(Cl)c(C(C)C)c(Cl)c21
6,123,CC(C)c1ccc2c(c1)/C(=N/OCc1ccccc1)C[C@H]1[C@](C)(C(=O)O)CCC[C@]21C
7,237,C=CCO/N=C1\C[C@H]2[C@](C)(C(=O)O)CCC[C@]2(C)c2cc(Br)c(C(C)C)cc21
8,213,CO/N=C1\C[C@H]2[C@](C)(C(=O)O)CCC[C@]2(C)c2cc(Cl)c(C(C)C)c(Cl)c21
9,151,CO/N=C1\C[C@H]2[C@@](C)(C(=O)O)CCC[C@]2(C)c2cc(OCCCc3ccccc3)ccc21
10,162,CC(C)c1cc2c(cc1Br)[C@@]1(C)CCC[C@@](C)(C(=O)O)[C@@H]1C/C2=N\O
11,145,CC(C)CCO/N=C1\C[C@H]2[C@](C)(C(=O)O)CCC[C@]2(C)c2cc(Cl)c(C(C)C)c(Cl)c21
12,153,CO/N=C1\C[C@H]2[C@](C)(C(=O)O)CCC[C@]2(C)c2ccc(C(C)C)cc21
